From PubChem BioAssay
Compounds with a hit are over-represented: about 2.3% of the library has one in this group of screens.
V1R ag counter – V1a receptor agonism, counter-screen for OXTR agonists | P37288 | CHO-V1R cells, Fluo-8 calcium fluorescence, agonist mode; 0% DMSO, 100% 3 nM vasopressin | activation, % at 3 µM | 320,000 tested, 0.25% active | AID 2797;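 active means activation above the mean activation of all tested compounds plus 3 SD, per screening run, cut at about 20% in these data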;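 further: signal is peak over basal fluorescence ratio across a 100 second FLIPR read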
OXTR agonist – human OXTR agonism. P30559. CHO-OTR cells, Fluo-8 calcium fluorescence; normalized: DMSO 0%, oxytocin 100%. activation, % at 3 µM. 320,000 tested, 0.32% active. AID 2435;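 active means activation above the mean of all tested compounds plus 3 SD, cutoff set per screening run, cut at about 20% in these data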;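 further: peak over basal fluorescence ratio from a 100 s FLIPR kinetic read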
TAAR1 ag – agonists of human TAAR1; Q96RJ0; CHO RD-HGA16 TAAR1, Fluo-8 calcium fluorescence; vehicle wells 0%, saturating PEA agonist 100%; activation, % at 3 µM; 360,000 tested, 0.99% active;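 active means activation above the mean activation of all test compounds in the run plus 3 SD, cut at about 38% in these data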
Target sequence (Q96RJ0 whole entry, looked up): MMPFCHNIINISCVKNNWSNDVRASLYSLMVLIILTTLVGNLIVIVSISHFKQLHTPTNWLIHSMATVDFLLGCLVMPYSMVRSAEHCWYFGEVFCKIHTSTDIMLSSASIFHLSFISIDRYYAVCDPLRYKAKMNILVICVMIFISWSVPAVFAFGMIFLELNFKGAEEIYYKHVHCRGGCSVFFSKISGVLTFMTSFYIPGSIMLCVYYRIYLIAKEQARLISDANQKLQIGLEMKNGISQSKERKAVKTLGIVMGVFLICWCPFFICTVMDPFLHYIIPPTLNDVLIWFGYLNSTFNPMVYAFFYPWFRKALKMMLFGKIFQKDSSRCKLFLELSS
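Signal – calcium-sensitive Fluo-8 signal, excitation 470-495, emission 515-575 nm · System – RD-HGA16 (CHO) cells co-expressing Gα16 and hTAAR1 · Incubation – 17-24 h seeding, 75 min 37 °C dye, 30 min RT · Compound dosing – 3 µM single concentration · Repeats – no replicates (n 1)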
OXTR potentiate – potentiates the human oxytocin receptor response | activation, % at 3 µM | CHO-OTR cells, Fluo-8 calcium fluorescence, potentiator mode; 0% = oxytocin EC15, 100% = EC100 | AID 2445 | 320,000 tested, 0.061% active;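 active means activation above that plate's cutoff, the mean activation of tested compounds plus 3 SD, cut at about 6.6% in these data, passing the limit was not always enough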;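 further: 100% uses oxytocin at 75 nM as the full agonist control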
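System: human OTR in CHO cells / Also added: sub-maximal oxytocin, roughly EC15 / Control set: EC15 oxytocin low, 75 nM oxytocin high / Schedule: 6 min compound pre-incubation at room temperature, 100 s kinetic read / Compound: single-point 3.0 µM / Replication: singlicate / Technique: Fluo-8 calcium dye fluorescence / Read-out basis: % activation of max/min ratio relative to oxytocin controls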
TAAR1 antagonist – antagonists of human TAAR1. Q96RJ0. inhibition, % at 3 µM. 360,000 tested, 1.5% active. AID 624466. CHO RD-HGA16 TAAR1, Fluo-8 calcium fluorescence, antagonist;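 active means inhibition above a per-plate cutoff, the mean inhibition of test compounds on that plate plus 3 SD, cut at about 49% in these data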;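 further: 0% = DMSO plus EC80 beta-PEA response and 100% = DMSO alone without agonist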
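Assay system: CHO-derived RD-HGA16 cells stably expressing human TAAR1 plus Gα16. Timing: 140 s kinetic read after compound, 140 s after agonist. Technique: kinetic Fluo-8 calcium fluorescence measurement. Measure: % inhibition of agonist calcium response.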
TAAR1 ag confirm – confirmation of human TAAR1 agonists; shares compounds with TAAR1 ag; CHO RD-HGA16 TAAR1, Fluo-8 calcium fluorescence; scaled: DMSO 0%, maximal phenethylamine 100%; activation, % at 3 µM; 2,400 tested, 82% active;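 active means activation above a cutoff set at the run's mean compound activation plus 3 SD, cut at about 39% in these data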
Ga16 nonsel ag – nonselective agonism, TAAR1 counter-screen. AID 651787. 2,400 tested, 50% active. CHO-Ga16 parental, Fluo-8 calcium fluorescence; normalized to maximal ATP response, DMSO zero. shares compounds with TAAR1 ag. activation, % at 3 µM;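 active means activation above the run cutoff, the mean activation over all tested wells plus 3 SD, cut at about 12% in these data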;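 further: 0% = DMSO wells and 100% = maximal ATP response on the peak over basal ratio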
TAAR1 desens – TAAR1 response desensitization, agonist counter-screen | shares compounds with TAAR1 ag | CHO RD-HGA16 hTAAR1, Fluo-8 calcium, beta-PEA response inhibition | inhibition, % at 3 µM | 2,400 tested, 46% active | AID 651951;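 active means inhibition above the run cutoff, the mean inhibition of all test compounds plus 3 SD, cut at about 49% in these data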;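 further: beta-PEA stimulus applied at its EC80; loss of beta-PEA calcium signal after compound pretreatment read as receptor desensitization; 0% = DMSO with beta-PEA at EC80 and 100% = DMSO alone without agonist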
Ga16 antag count – nonselective Ga16 antagonist in TAAR1 agonist counter-screen. shares compounds with TAAR1 ag. CHO-Ga16 ATP-induced calcium, Fluo-8 fluorescence. inhibition, % at 3 µM. 2,400 tested, 39% active. AID 651952;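 active means inhibition above the plate's mean compound inhibition plus 3 SD, computed per plate, cut at about 22% in these data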;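 further: 0% = EC80 ATP with DMSO and 100% = DMSO wells without ATP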
* = called active by the depositor.

`Cn1c(N)c(C(=O)COC(=O)Cc2ccc(Br)cc2)c(=O)n(C)c1=O` gave V1R ag counter 0, OXTR agonist 1, TAAR1 ag 7, OXTR potentiate -1 and TAAR1 antagonist -12.
For NS(=O)(=O)c1cccc(NC(=O)CC(NC(=O)c2ccccc2Cl)c2ccccc2)c1 (stereo unspecified) the results were V1R ag counter 0, OXTR agonist -1, TAAR1 ag 1, OXTR potentiate 3 and TAAR1 antagonist -14.
`COc1ccc(NC(=O)Nc2nccs2)cc1` gave V1R ag counter 1, OXTR agonist 2, TAAR1 ag 21, OXTR potentiate -1 and TAAR1 antagonist 12.
`CC1(C)CCCN(C(=O)c2coc(=O)c(Br)c2)C1` gave TAAR1 ag 79*, TAAR1 antagonist 76*, TAAR1 ag confirm 100*, Ga16 nonsel ag 3, TAAR1 desens 95* and Ga16 antag count 6.
Screening Cc1ccc(SC/C(O)=C(\C#N)c2nc3ccccc3n2C)cc1 returned V1R ag counter 2, OXTR agonist 3, TAAR1 ag 52*, OXTR potentiate -8, TAAR1 antagonist 56*, TAAR1 ag confirm 31, Ga16 nonsel ag 51*, TAAR1 desens 19 and Ga16 antag count 53*.
Screening CCOc1cccc(-c2c(C(=O)N/N=C/c3ccsc3)nnn2-c2nonc2N)c1 returned V1R ag counter 24*, OXTR agonist 25*, TAAR1 ag 118*, OXTR potentiate -7, TAAR1 antagonist 20, TAAR1 ag confirm 136*, Ga16 nonsel ag 93*, TAAR1 desens 67* and Ga16 antag count 27*.
`CC(C)(C)OC(=O)[C@H](Cc1ccccc1)NC(=O)c1nc[nH]c1C(=O)NCC(=O)OCc1ccccc1` gave V1R ag counter 0, OXTR agonist -1, TAAR1 ag 3, OXTR potentiate -13 and TAAR1 antagonist 35.
`C[C@@H](C(=O)NCCc1ccccc1F)N1C(=O)N2CCc3c([nH]c4ccccc34)[C@@]2(C)C1=O` gave V1R ag counter 1, OXTR agonist 5, TAAR1 ag 59*, OXTR potentiate -6, TAAR1 antagonist 34, TAAR1 ag confirm 73*, Ga16 nonsel ag 4, TAAR1 desens 46 and Ga16 antag count 21.
For COc1cccc(C(=O)CC(=O)C(=O)Nc2cccc([N+](=O)[O-])c2C)c1 the results were V1R ag counter 1, OXTR agonist 0, TAAR1 ag 60*, OXTR potentiate -21, TAAR1 antagonist 12, TAAR1 ag confirm 120*, Ga16 nonsel ag 75*, TAAR1 desens 77* and Ga16 antag count 41*.
Screening COc1ccccc1Nc1nc(N)nc(CN2CCc3ccccc3C2)n1 returned V1R ag counter 0, OXTR agonist -2, TAAR1 ag 43*, OXTR potentiate -11, TAAR1 antagonist -8, TAAR1 ag confirm 54*, Ga16 nonsel ag 1, TAAR1 desens -3 and Ga16 antag count 6.
Screening O=C(CSc1ccccc1F)NCC(c1cccs1)N1CCOCC1 (stereo unspecified) returned V1R ag counter 1, OXTR agonist 1, TAAR1 ag 2, OXTR potentiate -5 and TAAR1 antagonist 9.
Screening Cc1ccc(-c2c(C(=O)N/N=C/c3cccc(Cl)c3)nnn2-c2nonc2N)cc1 returned V1R ag counter 1, OXTR agonist 2, TAAR1 ag 4, OXTR potentiate -12 and TAAR1 antagonist 35.
For CN(CCNC(=O)c1ccc(N2CCCC2=O)cc1)CCc1ccccc1 the results were V1R ag counter 1, OXTR agonist 1, TAAR1 ag 53*, OXTR potentiate -4, TAAR1 antagonist 27, TAAR1 ag confirm 62*, Ga16 nonsel ag 0, TAAR1 desens 28 and Ga16 antag count 3.
For O=C(CCc1ccccc1)N/N=C/c1cccc(O)c1 the results were V1R ag counter 0, OXTR agonist 1, TAAR1 ag -1, OXTR potentiate -5 and TAAR1 antagonist 3.
For Cc1cccc(CC(C)NC(=O)c2cc(COc3ccc(F)cc3F)on2)n1 (stereo unspecified) the results were V1R ag counter 5, OXTR agonist 2, TAAR1 ag 88*, OXTR potentiate -3, TAAR1 antagonist 99*, TAAR1 ag confirm 9, Ga16 nonsel ag 5, TAAR1 desens 14 and Ga16 antag count 7.
Cc1ccc(CNc2nc3c([nH]2)c(=O)n(C)c(=O)n3C)cc1 was read as V1R ag counter 0, OXTR agonist -1, TAAR1 ag 12, OXTR potentiate -18 and TAAR1 antagonist -28.
For C[C@H](CO)N1C[C@H](C)[C@H](CN(C)Cc2ccc(Oc3ccccc3)cc2)Oc2cc(Br)ccc2S1(=O)=O the results were TAAR1 ag 0 and TAAR1 antagonist -20.
For COc1ccccc1CCn1cnc(C)c1CC(C)C the results were TAAR1 ag 76*, TAAR1 antagonist 29, TAAR1 ag confirm 69*, Ga16 nonsel ag 0, TAAR1 desens 40 and Ga16 antag count 13.
Screening CC(C)[C@H](NC(=O)OCc1ccccc1)C(=O)OCC(=O)c1ccccc1 returned V1R ag counter 0, OXTR agonist -2, TAAR1 ag 1, OXTR potentiate -6 and TAAR1 antagonist -3.
For C[C@@H]1CC[C@]2(C(=O)O[C@@H]3O[C@H](CO)[C@@H](O)[C@H](O)[C@H]3O)CC[C@]3(C)C(=CCC4[C@@]5(C)CC[C@H](O[C@@H]6OC[C@H](O)[C@H](O[C@@H]7O[C@H](CO)[C@@H](O)[C@H](O)[C@H]7O)[C@H]6O)C(C)(C)C5CC[C@]43C)C2[C@]1(C)O (stereo partly specified) the results were V1R ag counter 1, OXTR agonist 2, TAAR1 ag 0, OXTR potentiate 8 and TAAR1 antagonist 11.
For CCCCN1Cc2ccccc2Oc2cc(Br)ccc2S1(=O)=O the results were TAAR1 ag 49*, TAAR1 antagonist -1, TAAR1 ag confirm 69*, Ga16 nonsel ag 55*, TAAR1 desens 19 and Ga16 antag count 18.
For COC(=O)[C@]1(Cc2ccccc2)NC=C(C(=O)c2ccc(F)cc2)[C@@H]1c1ccccc1 the results were TAAR1 ag 1 and TAAR1 antagonist 4.
Screening COc1ccc(CN(C)C(=O)c2ccc(COc3ccccc3)cc2)c(OC)c1 returned V1R ag counter 1, OXTR agonist 0, TAAR1 ag -1, OXTR potentiate -12 and TAAR1 antagonist 23.
